The values below come from ChEMBL document CHEMBL1141347, “Heptaketides from Corynespora sp. inhabiting the cavern beard lichen, Usnea cavernosa: first report of metabolites of an endolichenic fungus” (J Nat Prod, 2007).

Assay [1] relates to PC-3M. The assay is described as follows: Inhibition of human PC3M cell migration by wound-healing assay. Type of assay: functional, cell-based.
Assay [2] relates to MDA-MB-231. Nature of the assay: Inhibition of human MDA-MB-231 cell migration by wound-healing assay. It is filed as functional, cell-based.
Assay [3] deals with PC-3M. Nature of the assay: Inhibition of human PC3M cell migration at 5 uM by wound-healing assay. It is filed as functional, cell-based.
Assay [4] deals with PC-3M. Nature of the assay: Effect on cell viability of human PC3M cells at 5 uM by microscopy based assay. It is filed as functional. The method, boiled down: (§1)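 Cells exposed during wound-healing assay, then stained with a live/dead kit. Live cells fluoresce green from esterase conversion of calcein AM to calcein; ethidium homodimer 1 enters membrane-damaged cells, giving red fluorescence on nucleic acid binding. Imaged by microscopy. Controls: DMSO (background), LY294002 7.5 µM, 0.1% saponin for 10 min (death).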

In assay [5] the test system is MDA-MB-231. Nature of the assay: Inhibition of human MDA-MB-231 cell migration at 5 uM by wound-healing assay. It is filed as functional, cell-based.
Assay [6] can be described thus: Antiproliferative activity against human PC3M cells after 40 hrs by MTT assay. Type of assay: functional, cell-based. Conditions: PC-3M. (In general: Tetrazolium assays rely on reduction of a dye to a coloured formazan, in cell work by metabolically active cells.)
The test system of assay [7] is PC-3M. Nature of the assay: Effect on cell viability of human PC3M cells at 5 uM by flow cytometry. It is filed as functional, cell-based. The method, boiled down:
(§2)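 Cells harvested straight from wound-healing assays by trypsinisation, washed twice with PBS, stained with ViaCount Flex reagent and run on a Guava EasyCyte flow cytometer, with EasyFit analysis separating viable cells from dead cells and debris. DMSO background control, 70% methanol death control, LY294002 control.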
Background: Flow cytometry measures light scatter and fluorescence of single cells or particles in a stream.

Assay [8] has as its system MDA-MB-231. The assay is described as follows: Effect on cell viability of human MDA-MB-231 cells at 5 uM by flow cytometry. It is filed as functional, cell-based. The gist of the method:
as §2

For assay [9], the system named is MDA-MB-231. Nature of the assay: Effect on cell viability of human MDA-MB-231 cells at 5 uM by microscopy based assay. Type of assay: functional. The gist of the method: as §1
In assay [10] the test system is PC-3M. The assay is described as follows: Inhibition of human PC3M cell migration at 10 uM by wound-healing assay. Type of assay: functional, cell-based. The gist of the method:
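PC-3M scratch wound-healing migration assay with compound at 10 µM over 40 h. DMSO negative and LY294002 positive controls.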

Active and inactive are the calls of the source. The calls are words filed in the database; no cut-off is given here.

With `COc1cc(OC)c2c(c1)C(=O)C1=C(C2=O)C(O)OC(C)=C1` (configuration not stated), the result in [1] and in assay [2] was inactive.
Take `COc1cc(OC)c2c(c1)C(=O)C1=C(COC(C)=C1)C2=O` [DEHYDROHERBARIN]: the outcome in assay [3] and in [5] was Active. Also, the outcome in assay [4], in assay [7], in assay [8] and in assay [9] was inactive. This compound came in with a 25% effect concentration (IC25) in assay [6] of 2200 nM. The same compound displayed an IC50 in [6] of 3500 nM.
With `COc1cc(OC)c2c(OC(C)=O)c3c(c(OC(C)=O)c2c1)C=C(C)OC3`, the outcome in [1] and in [2] was inactive.
Turning to `COc1cc(OC)c2c(c1)C(=O)C1=C(CO[C@@](C)(O)C1)C2=O`, in assay [10], the result was Active.
For `COc1cc(OC)c2c(O)c3c(c(OC(C)=O)c2c1)C=C(C)OC3`, the result in [1] and in [2] was inactive.
`COc1cc(OC)c2c(O)c3c(c(OC(C)=O)c2c1)C[C@](C)(O)OC3`: the outcome in [1] and in [2] was inactive.

By IC25 is commonly meant the concentration at which the effect reaches the 25% level. Read a high IC25 as weaker potency. As a reminder, the IC50 is the concentration needed to halve the response being measured. Read a low IC50 as greater potency.
